# Measurements from different studies.
# Each line is one published result; the experiments were not run side by side.
# Read-out: cell growth or viability
SMILES,cell line,method,time,setting,IC50
CC[C@H](C)[C@H](NC(=O)[C@H](CCCCN)NC(=O)[C@H](CCCCN)NC(=O)[C@H](CC(C)C)NC(=O)[C@H](CC(C)C)NC(=O)[C@H](CCCCN)NC(=O)[C@H](CCCCN)NC(=O)[C@H](CC(C)C)NC(=O)[C@H](CCCCN)NC(=O)[C@H](CCCCN)NC(=O)[C@@H](N)CC(C)C)C(=O)N[C@@H](CCCCN)C(=O)N[C@@H](CCCNC(=N)N)C(N)=O,A549,MTT,24 h,,> 500 µM
COc1cc(C(=O)c2nc(-c3cccc4[nH]ccc34)c[nH]2)cc(OC)c1OC,PC-3,MTS,72 h,,~0.0013 µM
CC[C@H](C)[C@H](NC(=O)CN)C(=O)NCC(=O)N[C@@H](C)C(=O)N[C@H](C(=O)N[C@@H](CC(C)C)C(=O)N[C@@H](CCCCN)C(=O)N[C@H](C(=O)N[C@@H](CC(C)C)C(=O)N[C@H](C(=O)N[C@H](C(=O)NCC(=O)N[C@@H](CC(C)C)C(=O)N1CCC[C@H]1C(=O)N[C@@H](C)C(=O)N[C@@H](CC(C)C)C(=O)N[C@H](C(=O)N[C@@H](CO)C(=O)N[C@@H](Cc1c[nH]c2ccccc12)C(=O)N[C@H](C(=O)N[C@@H](CCCCN)C(=O)N[C@@H](CCCNC(=N)N)C(=O)N[C@@H](CCCCN)C(=O)N[C@@H](CCCNC(=N)N)C(=O)N[C@@H](CCC(N)=O)C(=O)N[C@@H](CCC(N)=O)C(N)=O)[C@@H](C)CC)[C@@H](C)CC)[C@@H](C)O)[C@@H](C)O)C(C)C)C(C)C,IPEC-J2,MTT,24 h,,8.58 µM
CC(C)[C@H](NC(=O)[C@H](CCCCN)NC(=O)[C@H](Cc1c[nH]c2ccccc12)NC(=O)[C@H](Cc1c[nH]c2ccccc12)NC(=O)[C@H](CCCNC(=N)N)NC(=O)[C@H](Cc1c[nH]c2ccccc12)NC(=O)[C@H](Cc1c[nH]cn1)NC(=O)[C@@H](N)CCCNC(=N)N)C(=O)N[C@@H](Cc1c[nH]cn1)C(=O)N[C@@H](Cc1c[nH]c2ccccc12)C(=O)N[C@@H](CCCNC(=N)N)C(=O)N[C@@H](CCC(=O)O)C(=O)N[C@@H](Cc1c[nH]c2ccccc12)C(N)=O,A549,MTT,24 h,,> 500 µM
COc1cc(C(=O)c2nc(-c3c[nH]c4ccccc34)c[nH]2)cc(OC)c1OC,PC-3,MTS,72 h,,0.0711 µM
N.N.[Cl][Pt][Cl],A549,MTT,48 h,,15.8 µM
CC(=N)S,NIH3T3,,96 h,3D culture,332 µM
COc1cc(C(=O)c2nc(-c3cccc4[nH]ccc34)cn2C)cc(OC)c1OC,PC-3,MTS,72 h,,0.17 µM
N.N.[Cl][Pt][Cl],NIH3T3,,96 h,,6.78 µM
N.N.[Cl][Pt][Cl],WSU-NHL,ATP luminescence,72 h,,1.18 µM
CC[C@H](C)[C@H](NC(=O)[C@H](CCCNC(=N)N)NC(=O)[C@H](CCCNC(=N)N)NC(=O)[C@H](CCCCN)NC(=O)[C@H](CCCNC(=N)N)NC(=O)[C@H](CCCNC(=N)N)NC(=O)[C@H](CCCNC(=N)N)NC(=O)[C@H](CC(C)C)NC(=O)[C@H](CCCNC(=N)N)NC(=O)CNC(=O)[C@H](CCSC)NC(=O)[C@@H](N)CCSC)C(=O)N[C@@H](CCCCN)C(N)=O,A549,MTT,24 h,,> 500 µM
C#CC[C@@H]1NC(=O)[C@@H](CCCNC(=N)N)NC(=O)[C@H]([C@@H](C)O)NC(=O)[C@@H](CCCN)NC(=O)[C@H](Cc2ccccc2)NC(=O)[C@@H](Cc2ccccc2)NC1=O,A549,ATP luminescence,,,> 100 µM
S=P1(c2ccccc2)CCCCC1,PC-3,MTT,72 h,,> 100 µM
CC(C)C[C@H](NC(=O)[C@H](CCCCN)NC(=O)[C@H](Cc1c[nH]c2ccccc12)NC(=O)[C@H](Cc1c[nH]c2ccccc12)NC(=O)[C@H](CCCNC(=N)N)NC(=O)[C@H](Cc1c[nH]c2ccccc12)NC(=O)[C@H](Cc1c[nH]cn1)NC(=O)[C@@H](N)CCCNC(=N)N)C(=O)N[C@@H](Cc1c[nH]cn1)C(=O)N[C@@H](Cc1c[nH]c2ccccc12)C(=O)N[C@@H](CCCNC(=N)N)C(=O)N[C@@H](CCC(=O)O)C(=O)N[C@@H](Cc1c[nH]c2ccccc12)C(N)=O,A549,MTT,24 h,,71 µM
COc1cc(C(=O)c2nc(-c3ccc4[nH]ccc4c3)c[nH]2)cc(OC)c1OC,PC-3,MTS,72 h,,0.0277 µM
